# Screening data: PubChem BioAssay, Broad Institute
# Sampled rows, rich in hits. Any-hit rate of the full collection: about 2.6%.
# esBAF inh: inhibitors of esBAF chromatin remodeling in mouse ES cells; Bmi1-luciferase knock-in reporter, 24 h; 100% = twice the neutral-well signal; reporter increase, % at 12.5 µM; 350,000 tested, 2% active; AID 602393; in the data active means activation above about 40%; inconclusive means no clear call, values can overlap the other calls;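 further: 0% = median of the plate's neutral control wells and 100% = double that signal; a rise in the Bmi1 reporter signal indicates esBAF inhibition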
# XiGFP reactiv: X-chromosome reactivation activator; XiGFP mouse fibroblasts, % GFP-positive cells imaging, 3 d; cells co-treated with 5-aza-dC sensitizer; scaled so ellipticine positive control = 100%; activation, % at 7.58 µM; 360,000 tested, 0.055% active;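 active means mean normalized replicate activation at least 10% and every replicate at or above 10%; inconclusive means only one of the two criteria met; inactive means mean below 10% and not all replicates reach 10%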;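 further: 0% = median of on-plate neutral control wells and 100% = ellipticine 6 µM median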
#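 Material: SV40-immortalized XiGFP fibroblast cells, line 68-5-11 | Buffer or medium: DMEM containing 5-aza-dC | Dosing: One concentration, pinned | Times: 3 d treatment, 15 min room-temperature fixation | Controls: Ellipticine 6 µM positive control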
# MITF TRPM1 HTS: increases MITF-driven TRPM1 promoter luciferase signal. SK-MEL-5 TRPM1-promoter luciferase, 24 h; % of positive control, neutral wells = 0. activation, % at 12.5 µM. 300,000 tested, 0.75% active. AID 588334;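 active means mean activation of at least 80% with every replicate also reaching 80%; inconclusive means mean reaches 80% but some replicate falls short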;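 further: 0% = neutral control wells and 100% = parthenolide positive control wells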
# Wnt act: activators of Wnt/beta-catenin signaling. Wnt/beta-catenin reporter cell assay, activator, plate reader. activation, % at 9.35 µM. 300,000 tested, 1.2% active. AID 743398; in the data active means activation above about 30%, passing the limit was not always enough; inconclusive means no clear call, values can overlap the other calls;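 further: 0% = neutral control wells and 100% = positive control wells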
# Vif imaging: blocks HIV Vif function. 340,000 tested, 0.35% active. inhibition, % at 7.49 µM. AID 602346. HEK293T cells, Vif self-association by quenched fluorescence, imaging, 24 h; in the data active means inhibition above about 50%, passing the limit was not always enough; inconclusive means no clear call, values can overlap the other calls; inactive means below about 31%
# * = called active by the depositor; u = inconclusive; x = no result shown.
SMILES,esBAF inh,XiGFP reactiv,MITF TRPM1 HTS,Wnt act,Vif imaging
Cc1cc(C)n2nc(Nc3ccccc3)cc2n1,33,x,12,x,1
C[C@@H]1CCCCO[C@@H](CN(C)S(=O)(=O)c2ccc(Cl)cc2)[C@@H](C)CN([C@H](C)CO)C(=O)c2cc(NC(=O)Nc3ccccc3)ccc2O1,0,-1,x,x,x
C[C@H]1CN([C@@H](C)CO)C(=O)c2cc(NS(C)(=O)=O)ccc2O[C@H]1CN(C)Cc1ccc(C(=O)O)cc1,6,0,x,x,x
CCOC(=O)CSc1nc2cc(OCC)ccc2cc1C#N,62*,x,x,x,11
CC(=O)c1ccc(NC(=O)CNCc2cccs2)cc1,54*,0,67,14,9
C[C@H](CO)N1C[C@H](C)[C@H](CN(C)C(=O)Nc2cccc3ccccc23)Oc2c(NS(=O)(=O)c3cccs3)cccc2C1=O,3,-1,x,x,x
CCOc1ccc(CN(C(=O)c2cc3ccccc3oc2=O)C2CCS(=O)(=O)C2)cc1 (stereo not drawn),76*,0,46,3,12
COc1cc(C(=O)OCC(=O)c2c[nH]c3ccccc23)ccc1OCC(=O)N1CCOCC1,9,x,-8,0,-6
O=C(Nc1cccnc1)c1ccc(-c2ccc(Cl)cc2)o1,x,0,34,-1,2
COc1ccc(C(=S)NC2CCCCC2)cc1,50*,x,39,x,0
O=C(C[C@@H]1C=C[C@H](NS(=O)(=O)c2ccccc2)[C@H](CO)O1)NCc1ccccc1F,-3,0,x,x,x
COc1ccc(C(=O)CSc2nccn2C)cc1,42*,0,79,17,9
CCN(CC)C(=O)CSc1nc2ccc(NC(=O)CSc3nccn3C)cc2s1,78*,x,25,5,0
Clc1ccccc1OCc1nnc(-c2ccccc2)o1,x,0,88*,u,-2
Cc1ccc2nc(NC(=O)C3CC3C)sc2c1 (stereo not drawn),72*,0,49,28,-39
Cc1cc(OCC(=O)N(C)C2CCCCC2)ccc1Cl,4,0,39,60*,7
O=[N+]([O-])c1ccc(N/N=C/c2c[nH]c3ccccc23)cc1,34,x,52,3,x
O=C(c1ccco1)N1CCN(C(=O)c2ccc(-c3ccccc3Cl)o2)CC1,56*,0,u,-3,-3
Cc1ccc(C2=N/C(=C\c3c(C)nn(-c4ccccc4)c3N3CCCC3)C(=O)O2)cc1,0,0,1,-2,-1
CSCCC(NC(=O)OC(C)(C)C)C(=O)Oc1ccc2c(=O)c(-c3ccc4c(c3)OCCO4)coc2c1 (stereo not drawn),-5,x,x,37*,2
COc1ccc(-c2nnc(-c3cc4ccccc4oc3=O)o2)cc1,12,x,55,x,-2
Nc1ccc(Nc2nc(-c3ccncc3)cs2)cc1,35,x,120*,10,1
C[C@@H]1CN([C@@H](C)CO)C(=O)c2cc(NC(=O)Cc3ccccc3)ccc2O[C@H]1CN(C)Cc1ccc(C(=O)O)cc1,3,0,x,x,x
CCN(CC)c1ccc(/C=N/NC(=O)c2ccc(Br)o2)cc1,x,0,116*,0,2
C[C@H](CO)N1C[C@H](C)[C@@H](CN(C)S(=O)(=O)c2cn(C)cn2)Oc2ccc(NS(C)(=O)=O)cc2CC1=O,2,0,x,x,x
SMILES,esBAF inh,XiGFP reactiv,MITF TRPM1 HTS,Wnt act,Vif imaging
CSc1nc2ccc(NC(=O)c3ccc(F)c(F)c3)cc2s1,x,0,70,51*,1
CCn1cc(SCC(=O)N2CCOCC2)c2ccccc21,52*,0,39,16,x
O=C(CSc1nncs1)NCCCc1ccccc1,x,0,4,78*,-1
O=[N+]([O-])c1cccc(-c2cn(-c3ccccc3)c(=S)[nH]2)c1,12,0,3,13,2
COC(=O)c1ccc(NC(=O)c2cn(-c3cccc(C)n3)cn2)cc1,6,x,21,1,2
C=CCOc1c(CNc2cccc(C(=O)O)c2)cccc1OC,52*,x,51,x,x
COc1ccc(C(=O)/C(=C/N(C)C)S(=O)(=O)c2ccccc2)cc1,x,0,94*,12,13
O=C(NCc1ccccc1Cl)c1csc([C@H]2C[C@H](O)[C@@H](CO)O2)n1,-5,0,x,3,23
O=C/C(=C\Nc1ccccn1)c1nc2ccccc2o1,38,x,5,x,x
C[C@@H]1CN([C@@H](C)CO)S(=O)(=O)c2ccc(C#CC(C)(C)O)cc2O[C@@H]1CN(C)C(=O)CN(C)C,2,0,x,x,x
COc1ccc(S(=O)(=O)Nc2ccc3c(c2)C(=O)N([C@@H](C)CO)C[C@@H](C)[C@@H](CN(C)C(=O)Nc2ccc4c(c2)OCO4)O3)cc1,5,-1,x,x,x
CCOC(=O)c1c(C)[nH]c(C(C)=NNC(=O)c2cccs2)c1C,77*,0,x,61*,-5
Cc1cccn2c(=O)c(/C=C3\SC(=S)NC3=O)c(NCCCN3CCOCC3)nc12,-8,0,-4,4,83*
Cc1snc2sc(C(=O)c3ccc(Br)cc3)c(N)c12,x,x,88*,x,x
O=C(c1cc(=O)[nH]c2ccccc12)N1CCN(c2ccc([N+](=O)[O-])cc2)CC1,-2,x,-13,39*,1
COc1ccc(-c2nc(SC)n(C(=O)c3ccco3)n2)cc1,x,x,29,x,3
C/C(=N\NC(=O)c1c(Cl)c(C)nn1C)c1ccc(NC(=O)C2CCC2)cc1,-11,0,-24,0,25
CNC(=O)CSc1ncnc2c1cnn2-c1ccccc1,x,0,32,0,-8
O=C(CCCN1C(=O)c2ccccc2C1=O)Nc1nncs1,-5,x,-2,x,60*
O=C(Nc1ccc(F)cc1Cl)c1ccc2c(=O)n3c(nc2c1)CCC3,u,1,102*,29,3
Cc1cc(C)c2c(N)c(C(=O)Nc3ccccc3F)sc2n1,50*,0,40,20,-7
Cc1nc(-c2ccccc2Cl)sc1C(=O)/C=C/N(C)C,59*,0,57,7,-4
N/C(=N\OC(=O)c1ccccc1Cl)c1ccncc1,x,0,56,13,-4
O=C(C[C@@H]1C=C[C@H](NC(=O)c2cccnc2)[C@H](CO)O1)NCCN1CCCCC1,-7,0,x,x,x
C[C@@H]1CN([C@@H](C)CO)C(=O)c2cc(/C=C/c3ccccc3)cnc2O[C@H]1CN(C)S(=O)(=O)c1cccs1,-19,0,x,x,x
C[C@@H]1CN([C@H](C)CO)C(=O)c2cc(C#CC3(O)CCCC3)cnc2O[C@@H]1CN(C)C(=O)Cc1cccnc1,5,-1,x,x,x
CCOc1ccc(NC(=O)Nc2ccc(Br)cn2)cc1,x,0,u,x,4
CCN(CC(=O)Nc1c(F)cccc1F)C(=O)c1cccc(-n2cccc2)c1,-2,0,2,-1,74*
Cc1ccc(C(=O)Nc2ccc(N3CCOCC3)nc2)cc1,15,x,x,15,0
